The values that follow come from publication PMC3433230 (Journal of biomolecular screening, 2009).

Bounds are passed on as bounds.

The subject of data set [1] is RBL-2H3 cells. Nature of the data set: Live cell microscopy of RBL-2H3 cells. It counts as cell-based, Rat. Conditions: 10 μM; for cell shape changes in response to ligand-mediated activation: 1 μg/ml DNP/BSA, IgE primed cells.
Data set [2] has as its system RBL-2H3 cells. Kind of data set: β-Hexosaminidase secretion measurements in RBL-2H3 cells. It counts as cell-based, Rat. The method in brief: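 RBL-2H3 cells are primed overnight with IgE, washed and incubated 1 h with test compound in Tyrode's buffer. Supernatant is sampled for spontaneous β-hexosaminidase release. Cells are then activated with DNP/BSA (0.1 μg/ml) for 30 min at 37°C. Release is expressed as percent of total enzyme from Triton X-100-lysed cells.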

For data set [3], the system named is NIH 3T3 fibroblasts. Conditions: NIH 3T3 fibroblasts ref 30; cited from earlier work.
Data set [4] deals with Cdc42wt, Rac1wt, Rac1Q61L, Rab2 wt, Rab7wt, and H-Ras wt (GST-GTPases). Nature of the data set: Multiplexed primary screen, flow cytometry bead-based BODIPY-FL-GTP binding. Conditions: 10 μM compound, 100 nM BODIPY-FL-GTP, 1 mM EDTA. The essentials:
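Each GST-GTPase (1 μM) is loaded overnight at 4°C onto its own red-intensity GSH-bead set. Beads are washed in NP-HPSE with 0.1% BSA and 1 mM DTT, then pooled, about 2000 beads per GTPase per well. Test compound is added at 10 μM (1% DMSO), with BODIPY-FL-GTP from a 200 nM stock. Plates rotate 40–45 min at 4°C and are read by HyperCyt flow cytometry. FL8 identifies bead sets; median FL1 (530 nm) gives binding. Hits exceed 20% change from baseline. Controls are DMSO and 0.5 mM unlabelled GTP.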

Data set [5] concerns H-Ras and Rab proteins. Nature of the data set: Dose response of BODIPY-FL-GTP binding, 1 mM EDTA. Particulars: 10^−4 M compound. The method in brief:
(§1)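 GST-GTPases are coupled overnight at 4°C to colour-coded GSH-beads at 1 μM each. Beads are run as a multiplex (Rab7 wt, Rab2 wt, H-Ras wt, H-RasG12V, Cdc42 wt, Cdc42Q61L). […] Buffer contains 1 mM EDTA. Test compound is a 9-point 1:3 series, final 10 nM–100 μM. Binding of 100 nM (final) BODIPY-FL-GTP is read by flow cytometry, in triplicate.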

Data set [6] concerns Rac1 wt, Rac1Q61L, Rac2 wt, RhoA wt and RhoAL63, Cdc42 wt, Cdc42Q61L and Ral wt. Kind of data set: Eight-plex dose response of BODIPY-FL-GTP binding, 1 mM MgCl2. Conditions: 1 mM MgCl2, 100 nM BODIPY-FL-GTP. The method in brief:
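Buffer is NP-HPS with 1 mM MgCl2. Binding of 100 nM BODIPY-FL-GTP is measured by flow cytometry with or without a 9-point 1:3 test-compound series (final 10 nM–100 μM). Each series is run in triplicate.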

For data set [7], the target named is Wild-type GST-Cdc42 (Homo sapiens, UniProt P60953). Kind of data set: Real-time GTP-binding kinetic assay by flow cytometry. The essentials: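 GST-Cdc42 wt (4 μM) is bound to GSH-beads overnight at 4°C. Nucleotide is stripped with 10 mM EDTA for 20 min at 30°C, then beads are washed and resuspended in NP-HPS with 1 mM EDTA, 1 mM DTT and 0.1% BSA. Beads are preincubated 2 min with 1% DMSO or 10 μM test compound. Ice-cold BODIPY-FL-GTP (6.5–200 nM) is added, and association is followed 3 min by kinetic-mode flow cytometry (n=4). Bound signal at 3 min versus GTP concentration is curve-fitted.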
Wild-type GST-Cdc42, sequence (P60953 whole entry): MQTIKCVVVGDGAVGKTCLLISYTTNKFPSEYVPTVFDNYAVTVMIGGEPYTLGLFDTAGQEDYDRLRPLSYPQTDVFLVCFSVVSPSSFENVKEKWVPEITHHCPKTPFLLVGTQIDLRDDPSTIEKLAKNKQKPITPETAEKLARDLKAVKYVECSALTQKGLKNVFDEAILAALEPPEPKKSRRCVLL

Data set [8] has as its target T1, Rac1 (Mus musculus, UniProt P63001). Kind of data set: Rac activation assay. Format: cell-based. The method in brief:
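Swiss 3T3 cells are serum-starved overnight, then treated 20–30 min with 1% DMSO or 10 μM test compound. Some cells are then given 10 ng/ml EGF for 2 min; EGF alone is the positive control.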

In data set [9] the target is GST-Rac1 (Homo sapiens, UniProt P63000). Nature of the data set: In vitro bead based assay of Rac1 binding to fluorescent GTP. Conditions: 10 μM compound, 100 nM fluorescent GTP.
Data set [10] concerns the target T1, Rac1. Kind of data set: G-LISA assay for active Rac in Swiss 3T3 cells. Format: cell-based. Conditions: for blocking EGF-stimulated Rac activation: concentrations of 1 μM or less.
The subject of data set [11] is RBL-2H3 cells. Kind of data set: Rhodamine-phalloidin staining and confocal microscopy of RBL-2H3 cells. Format: cell-based, Rat. Conditions: 10 μM, DNP/BSA 1 μg/ml. The essentials: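 RBL-2H3 cells on coverslips are cultured overnight with or without 10 μM test compound; stimulated cells get 1 μg/ml DNP-BSA for 30 min. Cells are fixed in 3% paraformaldehyde, permeabilised 5 min in 0.1% Triton X-100, blocked 1 h in 1% BSA and stained 1 h with rhodamine-phalloidin, all at room temperature. Confocal x-y and x-z views are collected.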

The subject of data set [12] is Swiss 3T3 cells. Nature of the data set: Stress fiber formation in EGF treated Swiss 3T3 cells. It counts as cell-based. Conditions: 10 μM, 30 min pre-treatment, 10 ng/ml EGF. The essentials: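 Quiescent, serum-starved Swiss 3T3 fibroblasts are treated 30 min with 10 μM test compound or DMSO, then stimulated with 10 ng/ml EGF for 2 min. Cells are imaged for actin stress fibres.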

For data set [13], the target named is Cdc42 (Homo sapiens, UniProt P60953). Nature of the data set: Dose response of BODIPY-FL-GTP binding, 1 mM EDTA. The method in brief: as §1
Cdc42, sequence (P60953 whole entry): as above
Setting [14] is: 10 μM inhibitor, 6.5–200 nM BODIPY-GTP.

Regarding `O=c1cc(CN2CCOCC2)occ1OCCCCCSc1ccnc2cc(C(F)(F)F)ccc12` [EHT1864, reference compound], in data set [1], the “cell shape changes in response to ligand-mediated activation” value (“cell shape changes in response” below) was “failed to inhibit”. Besides, in data set [2] (10 μM), the “inhibition of β-hexosaminidase secretion in response to ligand-stimulation” value is on record as “failed to inhibit”. In addition, the “lamellipodia formation following platelet derived growth factor stimulation” value in data set [3] is “blocked”.

As for `O=C(C#Cc1ccccc1)c1cccc([N+](=O)[O-])c1` [MLS000532223, 1-(3-nitrophenyl)-3-phenyl-2-propyn-1-one], the “effect on BODIPY-FL-GTP binding to the tested GTPases, primary screen” value in data set [4] is “inhibitory effect”. In addition, the “inhibition of BODIPY-FL-GTP binding” value in [5] is listed as under 20%. For the same molecule, the “effect on BODIPY-FL-GTP binding in the presence of Mg2+” value in data set [6] is “inhibited the activity of all tested GTPases of the Rho and Ral families”. Also, in data set [7] (setting [14]), the “effect on Bmax of GTP-binding” value is “decreased” and the “effect on affinity of GTP to wild type Cdc42” value is “remained constant”. Also, in data set [7] (data not shown), the reversibility of activity entry is on record as “not reversible”. The “growth factor induced activation of Rac1” value in [8] (10 μM pretreatment, 10 ng/ml EGF for 2 min) is “completely inhibited”. Besides, the “low level of active Rac1 in serum starved cells” value in [8] (10 μM, 30 min pretreatment, no EGF) is listed as “completely abolished”. Moreover, the “inhibition of BODIPY-FL-GTP binding to GST-Rac1” value in [9] was “similar”. Besides, the “inhibition of EGF stimulated activation of Rac1” value in data set [10] (3–10 μM, 1 h, then 10 ng/ml EGF 2 min) was “effectively inhibited”. In addition, the “blocking EGF-stimulated Rac activation” value in data set [10] is “Neither compound was effective”. The “cell shape and F-actin after cross-linking of IgE receptors” value in data set [11] is “failed to flatten”. The “formation of stress fibers upon EGF stimulation” value in data set [12] is on record as “completely inhibited”. Also, the “cell shape changes in response” value in data set [1] is “completely abrogated”. Moreover, the “morphology of resting cells” value in [1] (no ligand) is “no change in morphology”. Moreover, the toxicity to cells result in data set [2] (10 μM) was “not toxic”. Besides, in data set [2] (10 μM, 1 h), the “spontaneous β-hexosaminidase secretion, absence of ligand stimulation” value is on record as “no β-hexosaminidase secretion”. Further, in [2] (10 μM, DNP/BSA), the “reduction of β-hexosaminidase secretion in ligand-stimulated cells” value is 50%.

Turning to `NS(=O)(=O)c1ccc(N2N=C(c3ccccc3)CC2c2ccccc2)cc1` (centres unmarked) [MLS000573151, 4-[3,5-di(phenyl)-4,5-dihydropyrazol-1-yl]benzenesulfonamide], in data set [4], the “effect on BODIPY-FL-GTP binding to the tested GTPases, primary screen” value is “Cdc42 specific inhibitor”. The molecule also displayed an EC50 in data set [13] of about 2 µM. In addition, in data set [6], the “effect on BODIPY-FL-GTP binding in the presence of Mg2+” value is listed as “specific for Cdc42”.

`CCN(CC)CCCC(C)Nc1nc(C)cc(Nc2ccc3nc(C)cc(N)c3c2)n1` (centres unmarked) [NSC23766, reference compound]: the “blocking EGF-stimulated Rac activation” value in data set [10] is on record as “Neither compound was effective”. In addition, the “inhibition of EGF stimulated activation of Rac1” value in [10] (doses up to 50 μM) is “more modest inhibition”. Also, the “cell shape changes in response” value in data set [1] is “failed to inhibit”. Further, the “toxicity to RBL-2H3 cells” value in data set [2] (50 μM) is recorded as “toxic”. Moreover, the “spontaneous β-hexosaminidase release” value in data set [2] (50 μM (Fig. 7A), 1 h) was “extensive”.
